From PubChem BioAssay
Rows were chosen to be rich in hits. Some 2.2% of all compounds tested hit in one or more screens of this group.
TDP2 inh: blocks human TDP2 phosphodiesterase activity. O95551. recombinant TDP2, T5PNP hydrolysis, p-nitrophenol absorbance 415 nm. inhibition, % at 12.8 µM. 370,000 tested, 0.34% active. AID 720702;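 active = inhibition above the mean of all tested compounds plus 3 SD, set per campaign, cut at about 25% in these data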
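Assay system: Recombinant human TDP2 | Quantity: 120 nM TDP2 per well | Incubation: 2 h at 37 °C | Signal: Epi absorbance | Evaluation: Percent inhibition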
TCR-CD3 inh: blocks the human TCR-CD3 interaction; TAMRA-labeled TCR probe fluorescence, biochemical; inhibition, % at 9.4 µM; 360,000 tested, 0.37% active; in the data active = inhibition above about 19%;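 note: recombinant mutant TCR 2C K166C tagged with TAMRA read by polarization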
LEDGF integ inh: blocks HIV-1 LEDGF/p75-dependent DNA integration; TR-FRET IN-LEDGF/p75 DNA integration, Eu/Cy5; inhibition, % at 3.7 µM; 370,000 tested, 0.64% active;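 active = inhibition above the screen-wide mean plus 3 SD, cut at about 13% in these data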;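 note: signal is the Cy5 over europium emission ratio at 671 and 618 nm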
HTRA1 inhibitor: blocks human HTRA1 serine peptidase; 340,000 tested, 0.5% active; recombinant HTRA1, FP-rhodamine activity-based probe, fluorescence polarization; inhibition, % at 5.96 µM; Q92743; in the data active = inhibition above about 36%
SIAE inh: blocks human sialic acid acetylesterase. SIAE FP-Rh probe binding, fluorescence polarization. AID 1053197. 370,000 tested, 0.69% active. Q9HAT2. inhibition, % at 9.66 µM;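 active = inhibition above a cutoff: mean of compounds within the control limits plus 3 SD of those, cut at about 17% in these data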
Target sequence (Q9HAT2 whole entry, looked up): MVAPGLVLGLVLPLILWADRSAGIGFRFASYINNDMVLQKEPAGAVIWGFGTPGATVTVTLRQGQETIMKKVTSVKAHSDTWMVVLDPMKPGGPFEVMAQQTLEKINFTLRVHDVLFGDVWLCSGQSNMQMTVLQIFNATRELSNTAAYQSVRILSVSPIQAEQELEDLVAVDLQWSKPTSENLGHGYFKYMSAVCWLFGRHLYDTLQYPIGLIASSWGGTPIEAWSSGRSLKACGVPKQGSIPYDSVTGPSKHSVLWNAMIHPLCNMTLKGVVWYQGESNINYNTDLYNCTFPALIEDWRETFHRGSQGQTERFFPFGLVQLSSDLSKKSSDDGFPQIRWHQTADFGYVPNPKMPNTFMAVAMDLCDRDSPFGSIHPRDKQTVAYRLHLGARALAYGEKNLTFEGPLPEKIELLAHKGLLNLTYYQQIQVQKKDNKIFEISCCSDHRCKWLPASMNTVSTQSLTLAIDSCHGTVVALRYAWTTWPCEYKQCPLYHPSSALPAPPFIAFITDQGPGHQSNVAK
mABHD4 FP: inhibits mouse alpha/beta hydrolase domain 4; Q8VD66; AID 720543; inhibition, % at 8.92 µM; 370,000 tested, 0.54% active; purified mABHD4, FP-Rh probe fluorescence polarization;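 active = inhibition exceeding the mean over every tested compound plus 3 SD, cut at about 30% in these data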
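Assay system: mouse ABHD4 enzyme, wild type / Also added: fluorescent activity-based probe FP-Rh / Doses: single nominal dose of 8.92 µM, 0.89% DMSO final / Timing: 45 min compound pre-incubation plus 60 min probe step, 25 °C / Signal: FP readout, ex 525 nm / em 598 nm / Control set: S159A mutant/DMSO as 100%, compound-well median as 0%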
TDP2 inh conf: human TDP2 inhibition, confirmation; recombinant human TDP2, absorbance read-out; 1,100 tested, 22% active; inhibition, % at 12.8 µM; shares compounds with TDP2 inh; in the data active = inhibition above about 25%
Hits are given with their value; – = inactive; · = no result given.

SMILES | TDP2 inh | TCR-CD3 inh | LEDGF integ inh | HTRA1 inhibitor | SIAE inh | mABHD4 FP | TDP2 inh conf
C#CCNC(=O)C[C@@H]1C(=O)N(CC=C)C2=CCCCC[C@]21C(=O)OC | – | · | – | · | – | – | ·
Cc1ccc(CNC(=O)O[C@H]2CC[C@@]34CCCN3C(=O)CCC[C@H]4C2)cc1 | – | · | – | · | – | – | ·
COC(=O)[C@]12C[C@H](CC(=O)NCCC(C)C)C(=O)N(Cc3cccc4ccccc34)C1=C[C@H](C(C)(C)C)O[C@@H]2C | – | · | – | · | – | – | ·
Cc1ccccc1C(=O)Nc1cccc(NC(=O)c2cccnc2)c1 | 25 | – | – | – | – | – | –
Cc1ccc(NC(=O)C2CCN(C(=O)[C@@H]3Cc4ccccc4CN3)CC2)c(C)c1 | 25.4 | – | – | – | – | – | –
Cc1cccc(NC(=O)C2CCN(C(=O)[C@@H]3Cc4ccccc4CN3)CC2)c1 | – | – | – | – | – | – | ·
Cc1ccc([N+](=O)[O-])cc1S(=O)(=O)NCC1COc2ccccc2O1 (configuration not stated) | 45 | – | – | – | – | – | –
CCn1c(C)nc2cc(C(=O)NNC(=S)Nc3ccccc3)ccc21 | – | – | – | – | – | – | ·
Cc1ccc(CCNC(=O)CCS(=O)(=O)c2cc3c(cc2C)NC(=O)CO3)cc1 | – | – | – | – | – | – | ·
c1ccc(OCCN2CCOCC2)cc1 | 31 | – | – | – | – | – | –
Cc1cnc(CNC(=O)CC2C(=O)NCCN2Cc2cccc(F)c2F)cn1 (configuration not stated) | 25.1 | – | – | – | – | – | –
Cc1nn2c(=O)cc(CSc3ccccc3NC(=O)c3ccccc3)nc2s1 | 26.2 | – | – | – | – | – | –
COc1ccc(NC2=C(NCCO)C(=O)c3ccccc3C2=O)cc1 | 36 | – | – | – | – | – | 34
N#Cc1c(-c2ccccc2)cc(-c2ccc(O)cc2)nc1N | 28.8 | – | – | – | – | – | –
COc1ccc(NC(=O)C2CCN(C(=O)[C@@H]3Cc4ccccc4CN3)CC2)cc1 | 27.9 | – | – | – | – | – | –
Cc1ccc(NC(=O)N2C3CCCC2CC(NC(=O)C2CC2)C3)cc1 (configuration not stated) | – | – | – | – | – | – | ·
O=C(Nc1cccc2nsnc12)c1ccc(-c2ccc(Br)cc2)o1 | 24.6 | – | – | – | – | – | –
CC(C)C1Cc2[nH]c(=O)c(C(=O)O)cc2CO1 (configuration not stated) | 29.3 | – | – | – | – | – | –
Clc1ccc(OCCOc2ccc(Br)nc2Br)c(Cl)c1 | – | · | – | · | – | – | ·
CCOc1ccc(NC2=C(OC)C(=O)c3ccccc3C2=O)cc1 | 26 | – | – | – | – | – | –
CCC[C@H]1[C@@H](NCc2ccccc2)CC[C@@]23CCCN2C(=O)CCC[C@@H]13 | – | · | – | · | – | – | ·
CCCn1nc2cc(C(=O)NCc3ccc(OC)cc3)ccc2c1OCC | 38.2 | – | – | – | – | – | –
Cc1oc2c(c1C(=O)c1ccccc1)C(=O)C(=O)c1ccccc1-2 | 38.5 | – | – | – | – | – | 54.7
O=c1cc(-c2ccccc2)oc2cc(O)ccc12 | – | – | – | – | – | – | ·
CC1(C(=O)NS(=O)(=O)c2ccccc2Cl)CCN1C(=O)CCc1ccc(Cl)cc1Cl (configuration not stated) | – | – | – | · | – | – | ·
SMILES | TDP2 inh | TCR-CD3 inh | LEDGF integ inh | HTRA1 inhibitor | SIAE inh | mABHD4 FP | TDP2 inh conf
COc1ccc(OC)c(C(=O)COC(=O)c2ccc(C)o2)c1 | 29 | – | – | – | – | – | –
O=C(Nc1ccc(S(=O)(=O)Nc2ncccn2)cc1)c1ccccc1Br | 26.2 | – | – | – | – | – | –
COc1ccc(Nc2nc3ccccc3n3cnnc23)cc1Cl | 25.8 | – | – | – | – | – | –
Cc1noc(C)c1NC(=O)N(C)C[C@@H]1OCc2cn(nn2)CCCC(=O)N([C@@H](C)CO)C[C@H]1C | – | – | – | · | – | – | ·
COC(=O)CCC(=O)OC1(C)C(=O)C=C2C=C(C3CC3)N(CC3CC3)C=C2C1=O (configuration not stated) | 28.0 | – | – | – | – | – | –
Cn1nccc1C(=O)N1CCC(Cc2ccccc2)CC1 | 44.6 | – | – | – | – | – | –
O=c1/c(=C\c2cc([N+](=O)[O-])cc([N+](=O)[O-])c2O)sc2nc3ccccc3n12 | · | · | · | – | · | · | ·
CCN(CC)CCCN1C=C2C(=O)C(C)(OC(=O)CCC(=O)OC)C(=O)C=C2C=C1C1CC1 (configuration not stated) | – | – | – | – | – | – | ·
c1cncc(CSc2nnc3ccc(-c4ccco4)nn23)c1 | 28 | – | – | – | – | – | –
CCOc1ccc2[nH]c3nc(SCC(=O)OC(C)C)nnc3c2c1 | 24.9 | – | – | – | – | – | –
CN(C)Cc1c(O)ccc2occ(C(=O)c3ccccc3)c12 | – | – | – | – | – | – | ·
COc1ccc2c(c1)-c1nc(N)sc1CC2 | – | – | – | – | – | – | ·
CC1=NN(c2ccccc2)C(=O)C1C(=O)c1cc([N+](=O)[O-])cc([N+](=O)[O-])c1 (configuration not stated) | 47 | – | – | – | – | – | –
CC(=O)c1c(C)oc2c1cc(NS(=O)(=O)c1ccc(C(=O)O)cc1)c1ccccc12 | 28.6 | – | – | – | – | – | –
Cc1noc(C)c1S(=O)(=O)N1CCCC(C(=O)NCc2ccccc2Cl)C1 (configuration not stated) | 27.2 | – | – | – | – | – | –
Cc1ccc(CN2CCN(c3ccccc3)CC2)o1 | 25.5 | – | – | – | – | – | –
CC(C)CC(c1nc2ccccc2[nH]1)n1c(-c2ccccc2Br)nc2ccccc21 (configuration not stated) | – | – | – | · | – | – | ·
Cc1cc([N+](=O)[O-])ccc1P(=O)(O)c1ccc([N+](=O)[O-])cc1C | – | – | – | – | – | – | ·
CC(=O)NC(c1ccc(C)cc1)c1cc([N+](=O)[O-])c2cccnc2c1O (configuration not stated) | – | – | – | – | – | – | ·
CN1C(=O)[C@H]2[C@@H](/C=C/c3ccccc3)N3C(=O)CN(CCO)C(=O)[C@@]3(C)[C@H]2C1=O | – | – | – | – | – | – | ·
c1ccc(Cc2ccc(OCCN3CCOCC3)cc2)cc1 | – | – | – | – | – | – | ·
